Results reported in paper PMC5564211 (European journal of medicinal chemistry, 2017).

Legend:
mouse [1] = experiment: Locomotor activity assay; format: in vivo; conditions: mice; for effect on locomotion compared with the same dose of D-22: 1 mg/kg ip, one-way ANOVA, Dunnett's test
mouse [2] = experiment: Antidepressant-like activity assay; format: in vivo; conditions: mice, TST, given alone without SSRI
In short: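 Mice given test compound were scored for immobility time in the tail suspension test. A saline-treated group served as control. Groups were compared with saline by one-way ANOVA with Dunnett's post-hoc test, with significance set at P < 0.05.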

mouse [3] = conditions: mice, previously published studies; cited from earlier work
α1-adrenoceptors = experiment: [3H]prazosin binding displacement; parameters: species or system mouse; conditions: [3H]prazosin displacement; for IC50: values as rounded in text
In short: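 Competition binding against 1.5 nM [³H]prazosin in mouse hippocampal homogenate, with test compound added over a range of concentrations to build concentration–effect displacement curves. IC50 is derived by non-linear regression curve fitting. Each ligand's fitted curve is compared statistically with reference-ligand curves.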

Row | Compound | independent antidepressant-like activity (reduction in immobility time) (mouse [2]) | IC50 (α1-adrenoceptors) | other results
1 | CCN1/C(=C/c2ccc3ccccc3[n+]2CC)C=Cc2ccccc21.[I-] [D-22, decynium-22, reference compound] | none of the analogues, including D-22, displayed antidepressant-like activity |  | effect on locomotor activity (mouse [1]; 0.1 mg/kg ip, p=0.44): not at 0.1 mg/kg; effect on locomotor activity (mouse [1]; 1.0 mg/kg ip, cumulative beam breaks 60 to 120 minutes following injection): completely suppressed locomotor activity; effect on immobility time (mouse [3]): without effect on immobility time unless paired with an SSRI
2 | CCOc1ccccc1OCCN[C@H](C)Cc1ccc(OC)c(S(N)(=O)=O)c1 [Tamsulosin, tamsulosin, reference compound] |  | ~2 nM | 
3 | CCN1/C(=C/c2ccc3cc(Cl)ccc3[n+]2CC)C=Cc2ccccc21.[I-] [analogue 6, (E)-6-Chloro-1-ethyl-2-((1-ethylquinolin-2(1H)-ylidene)methyl)quinolinium iodide] | impart independent antidepressant-like activity | 500 nM | effect on locomotion compared with the same dose of D-22 (mouse [1]): affected locomotion significantly less than D-22
4 | (E)-1-Ethyl-2-((1-ethylquinolin-2(1H)-ylidene)methyl)-6-iodo-4a,8a-dihydro-quinolinium iodide [analogue 7] | do not impart independent antidepressant-like activity | 700 nM | effect on locomotion compared with the same dose of D-22 (mouse [1]): affected locomotion significantly less than D-22
5 | C[C@]12C[C@H](O)[C@H]3[C@@H](CCC4=CC(=O)CC[C@@]43C)[C@@H]1CC[C@@H]2C(=O)CO [Corticosterone, corticosterone, reference compound] |  |  | inhibition at adrenoceptors (α1-adrenoceptors): weak inhibitor
6 | CN1/C(=C\c2cc[n+](C)c3ccccc23)C=Cc2ccccc21.O=C([O-])C(F)(F)F [analogue 1, 1,1′-Dimethyl-2,4′-cyanine trifluoroacetate] | do not impart independent antidepressant-like activity |  | 
7 | CC(C)[n+]1ccc(/C=C2/C=Cc3ccccc3N2C)c2ccccc21.O=C([O-])C(F)(F)F [analogue 2, 1-Methyl-1′-isopropyl-2,4′-cyanine trifluoroacetate] | do not impart independent antidepressant-like activity | ~1000 nM | 
8 | (E)-1-Ethyl-2-((1-ethylquinolin-2(1H)-ylidene)methyl)-6-fluoro-4a,8a-dihydro quinolinium iodide [analogue 5] | impart independent antidepressant-like activity | 300 nM | 
